We go through 21 molecules from ChEMBL document CHEMBL4359826, “Preparation of bivalent agonists for targeting the mu opioid and cannabinoid receptors” (Eur J Med Chem, 2019).

What is called Ki is a measure of affinity in units of concentration, obtained from inhibition or displacement. Read a high Ki as lower affinity. What is called EC50 is the concentration needed to bring the measured effect to its halfway point. A high value points to weaker potency. Usually Emax stands for the size of the effect at its maximum, as opposed to the concentration needed.

Assay [1] concerns the target Kappa-type opioid receptor (Cavia porcellus, UniProt P41144). The class given is cell membranes, Brain, Membranes.
Assay [2] is described as follows: Agonist activity at MOR/CB1R/CB2R receptor in Wistar rat brain membranes after 60 mins by [35S]-GTPgammaS binding assay. The class given is cell membranes. Background: GTPγS resists hydrolysis and so accumulates on activated G proteins.
The target of another assay is Mu-type opioid receptor (Rattus norvegicus, UniProt P33535). The assay is described as follows: Displacement of [3H]DAMGO from MOR in Wistar rat brain membranes after 60 mins by liquid scintillation analysis. The class given is cell membranes. A general note: Displacement assays read how much labelled ligand stays bound in the presence of the test substance.
The species named for assay [3] is Rattus norvegicus. To be noted: Wistar, Brain, Membranes, at 10 µM.
In assay [4] the target is Delta-type opioid receptor (Rattus norvegicus, UniProt P33533). The assay is described as follows: Displacement of [3H]Ile5,6-deltorphin-2 from DOR in Wistar rat brain membranes after 60 mins by liquid scintillation analysis. The class given is cell membranes.
Assay [5] concerns the target T1, Cannabinoid receptor (Rattus norvegicus) (UniProt Q9QZN9+P20272). The assay is described as follows: Displacement of [3H]JWH-018 from CB1R/CB2R in Wistar rat brain membranes at 10 uM after 60 mins by liquid scintillation analysis. The class given is cell membranes. The procedure, abridged: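 Whole rat brain membranes (cerebellum removed; 0.3–0.5 mg/mL protein) in 50 mM Tris-HCl pH 7.4 with 2.5 mM EGTA, 5 mM MgCl2 and 0.5 mg/mL fatty-acid-free BSA, 30 °C. Kinetics used 0.6 nM [3H]JWH-018: association over 0–90 min, dissociation started with 10 µM JWH-018 after 60 min. Saturation over 0.5–35 nM. Competitors at 10^-11–10^-5 M, 60 min. Nonspecific binding with 10 µM JWH-018. Filtration onto PEI-soaked GF/B filters; n≥3.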

The target of assay [6] is T2, Cannabinoid receptor (Rattus norvegicus, UniProt Q9QZN9+P20272). The assay is described as follows: Displacement of [3H]JWH-018 from CB1R/CB2R in Wistar rat brain membranes after 60 mins by liquid scintillation analysis. It is filed as cell membranes.
For assay [7], the target named is T2, Cannabinoid receptor. The class given is cell membranes, Wistar, Brain, Membranes.
Assay [8] has as its target Mu-type opioid receptor (Rattus norvegicus) (UniProt P33535). In words: Antagonist activity at MOR in Wistar rat brain membranes at 10 uM in presence of Tyr-D-Ala-Gly-Phe-NH2 after 60 mins by [35S]-GTPgammaS binding assay relative to control. The class given is functional, cell membranes. Put shortly:
(§1)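 Rat brain membranes (30 µg protein/tube) incubated 60 min at 30 °C with 0.05 nM [35S]GTPγS and ligand at 10^-10–10^-5 M. Buffer: 50 mM Tris-HCl pH 7.4 with 30 µM GDP, 100 mM NaCl, 3 mM MgCl2, 1 mM EGTA. Nonspecific binding taken with 10 µM GTPγS; basal set as 100%. Filtration and scintillation counting; n≥3.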

The species named for assay [9] is Rattus norvegicus. In words: Antagonist activity at MOR/CB1R/CB2R in Wistar rat brain membranes at 10 uM in presence of N-[6-[[2-[[(4R,4aS,7aR,12bS)-4a-hydroxy-9-methoxy-3-methyl-2,4,5,6,7a,13-hexahydro-1H-4,12-methanobenzofuro[3,2-e]isoquinoline-7-ylidene]amino]oxyacetyl]amino]hexyl]-6-[3-(naphthalene-1-carbonyl)indol-1-yl]hexanamide after 60 mins by [35S]-GTPgammaS binding assay relative to control. It is filed as cell membranes. The procedure, abridged:
(§2)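 Rat brain membranes (30 µg protein/tube) incubated 60 min at 30 °C with 0.05 nM [35S]GTPγS and ligand at 10^-10–10^-5 M. Buffer: 50 mM Tris-HCl pH 7.4 with 30 µM GDP, 100 mM NaCl, 3 mM MgCl2, 1 mM EGTA. […] Nonspecific binding taken with 10 µM GTPγS; basal set as 100%. Filtration and scintillation counting; n≥3.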

The target in assay [10] is Mu-type opioid receptor (Rattus norvegicus) (UniProt P33535). The assay is described as follows: Antagonist activity at MOR in Wistar rat brain membranes at 10 uM in presence of oxycodone after 60 mins by [35S]-GTPgammaS binding assay relative to control. It is filed as functional, cell membranes. The procedure, abridged:
as §1

Assay [11] has as its target T1, Cannabinoid receptor (Rattus norvegicus). In words: Antagonist activity at CB1R/CB2R in Wistar rat brain membranes at 10 uM in presence of JWH-018 after 60 mins by [35S]-GTPgammaS binding assay relative to control. It is filed as functional, cell membranes. The procedure, abridged:
as §2

Assay [12] is filed under the species Rattus norvegicus. In words: Antagonist activity at MOR/CB1R/CB2R in Wistar rat brain membranes at 10 uM in presence of (S)-N-((2R,8S)-18-(3-(1-naphthoyl)-1H-indol-1-yl)-8-benzyl-3,6,9,12-tetraoxo-4,7,10,13-tetraazaoctadecan-2-yl)-2-amino-3-(4-hydroxyphenyl)propanamide after 60 mins by liquid scintillation analysis relative to control. The class given is cell membranes. The procedure, abridged: as §2

Calls of active or inactive are those of the source. The calls are words filed in the database; no cut-off is given here.

Kappa-type opioid receptor, sequence (P41144 whole entry): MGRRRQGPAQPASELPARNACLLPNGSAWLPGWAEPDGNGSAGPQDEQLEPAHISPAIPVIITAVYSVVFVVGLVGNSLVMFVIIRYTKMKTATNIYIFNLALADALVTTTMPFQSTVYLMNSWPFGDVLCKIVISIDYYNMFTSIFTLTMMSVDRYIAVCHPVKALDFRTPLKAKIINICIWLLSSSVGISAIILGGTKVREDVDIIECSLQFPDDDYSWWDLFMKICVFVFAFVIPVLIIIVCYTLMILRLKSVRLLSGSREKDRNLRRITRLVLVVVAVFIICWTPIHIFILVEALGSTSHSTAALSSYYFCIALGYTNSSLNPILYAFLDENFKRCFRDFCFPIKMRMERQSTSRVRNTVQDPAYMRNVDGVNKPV
Mu-type opioid receptor (Rattus norvegicus), sequence (P33535 whole entry): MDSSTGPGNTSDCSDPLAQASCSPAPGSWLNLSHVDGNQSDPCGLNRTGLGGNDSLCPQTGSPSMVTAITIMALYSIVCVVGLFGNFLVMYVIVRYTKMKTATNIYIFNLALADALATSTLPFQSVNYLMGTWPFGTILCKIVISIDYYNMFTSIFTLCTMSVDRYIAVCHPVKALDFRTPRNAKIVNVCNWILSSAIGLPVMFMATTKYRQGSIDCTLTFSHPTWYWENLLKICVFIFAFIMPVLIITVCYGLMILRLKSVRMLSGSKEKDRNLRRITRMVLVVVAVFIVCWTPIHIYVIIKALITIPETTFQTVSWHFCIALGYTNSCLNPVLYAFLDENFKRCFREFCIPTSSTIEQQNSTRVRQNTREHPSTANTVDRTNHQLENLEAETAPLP
Mu-type opioid receptor, sequence (P33535 whole entry): as above
T1 sequence (P20272 whole entry, looked up): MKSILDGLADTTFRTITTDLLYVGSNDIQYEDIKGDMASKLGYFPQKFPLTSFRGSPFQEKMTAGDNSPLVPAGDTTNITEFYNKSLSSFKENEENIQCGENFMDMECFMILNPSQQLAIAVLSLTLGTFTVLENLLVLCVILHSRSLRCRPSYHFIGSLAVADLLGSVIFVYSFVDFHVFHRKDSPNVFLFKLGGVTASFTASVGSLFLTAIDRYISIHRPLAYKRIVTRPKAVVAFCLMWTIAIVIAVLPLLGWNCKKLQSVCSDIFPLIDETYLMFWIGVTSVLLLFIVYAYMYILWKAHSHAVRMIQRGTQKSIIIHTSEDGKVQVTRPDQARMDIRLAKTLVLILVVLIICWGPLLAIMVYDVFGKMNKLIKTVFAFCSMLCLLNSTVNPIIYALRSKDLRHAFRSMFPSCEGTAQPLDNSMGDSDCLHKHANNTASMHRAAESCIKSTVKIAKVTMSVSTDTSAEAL
T1 sequence (Q9QZN9 whole entry, looked up): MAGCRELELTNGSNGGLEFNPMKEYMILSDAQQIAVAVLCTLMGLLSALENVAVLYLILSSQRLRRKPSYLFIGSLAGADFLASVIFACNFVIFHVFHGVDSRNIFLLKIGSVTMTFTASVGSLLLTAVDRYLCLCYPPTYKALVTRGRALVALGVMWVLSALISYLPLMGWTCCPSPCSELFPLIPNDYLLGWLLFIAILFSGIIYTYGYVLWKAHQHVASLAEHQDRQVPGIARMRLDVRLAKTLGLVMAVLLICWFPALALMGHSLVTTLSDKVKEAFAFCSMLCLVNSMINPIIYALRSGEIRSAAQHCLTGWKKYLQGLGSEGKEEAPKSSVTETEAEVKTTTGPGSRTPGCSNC
Delta-type opioid receptor, sequence (P33533 whole entry): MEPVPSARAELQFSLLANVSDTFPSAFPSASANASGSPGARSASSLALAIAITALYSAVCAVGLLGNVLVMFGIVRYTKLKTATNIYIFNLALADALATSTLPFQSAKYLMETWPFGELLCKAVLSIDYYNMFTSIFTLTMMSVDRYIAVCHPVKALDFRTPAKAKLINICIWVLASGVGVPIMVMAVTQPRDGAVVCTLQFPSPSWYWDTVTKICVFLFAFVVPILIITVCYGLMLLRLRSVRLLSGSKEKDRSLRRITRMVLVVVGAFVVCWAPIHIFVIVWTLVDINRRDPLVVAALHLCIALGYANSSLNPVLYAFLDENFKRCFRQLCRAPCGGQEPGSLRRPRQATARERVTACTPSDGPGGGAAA

For the molecule `COc1ccc2c3c1O[C@H]1/C(=N\OCC(=O)NCCCCCCN)CC[C@@]4(O)[C@@H](C2)N(C)CC[C@]314`, the figures for the inhibition constant Ki (in assay [1]; on Mu-type opioid receptor; in assay [4]) were 380 nM, 41 nM and 659 nM, respectively. In assay [2], this molecule displayed an EC50 of 305 nM. Moreover, the maximum response (Emax) in the assay listed under Rattus norvegicus [3] is 111%.
As to `NC(=O)[C@H](Cc1ccccc1)NC(=O)[C@H](Cc1c[nH]c2ccccc12)NC(=O)[C@@H]1CCCN1C(=O)[C@@H](N)Cc1ccc(O)cc1`, in [5], the result was inactive.
Consider `CCCCCn1cc(C(=O)c2cccc3ccccc23)c2cc(Br)ccc21`, for which the inhibitory constant (Ki) at Cannabinoid receptor [6] was determined as 59 nM.
As for `O=C(O)CCCCCn1cc(C(=O)c2cccc3ccccc23)c2ccccc21`, the Ki is on record as 247 nM at Cannabinoid receptor [6] and 205 nM on Cannabinoid receptor [7]. This molecule had an EC50 in assay [2] of 4220 nM. For the same molecule, in the assay filed under Rattus norvegicus [3], the maximal effect (Emax) amounted to 81%.
With `CC(C)C[C@H](NC(=O)[C@H](Cc1ccccc1)NC(=O)[C@H](CCCCN)NC(=O)[C@H](Cc1ccccc1)NC(=O)[C@H](CC(N)=O)NC(=O)[C@@H](NC(=O)[C@@H]1CCCN1)C(C)C)C(=O)N[C@@H](CO)C(=O)N[C@@H](Cc1cnc[nH]1)C(=O)O` [HEMOPRESSIN], on Cannabinoid receptor [6], the inhibition constant Ki turned out to be 2793 nM.
In the case of `CN1CC[C@]23c4c5ccc(O)c4O[C@H]2[C@@H](O)C=C[C@H]3[C@H]1C5`, the result in assay [5] was inactive.
Molecule H-PVNFKFL-OH came in with a Ki at Cannabinoid receptor [6] of over 10000 nM.
Still for that read-out and setting: the figure for H-RVDPVNFKLLSH-OH is over 10000 nM.
On to `NCCCCCn1cc(C(=O)c2cccc3ccccc23)c2ccccc21`, for which the Ki was determined as 190 nM on Cannabinoid receptor [6] and 269 nM on Cannabinoid receptor [7]. Moreover, in the assay listed under Rattus norvegicus [3], the Emax turned out to be 102%.
For the molecule `C[C@@H](NC(=O)[C@@H](N)Cc1ccc(O)cc1)C(=O)NCC(=O)N[C@@H](Cc1ccccc1)C(=O)NCCCC(=O)NCCCCCn1cc(C(=O)c2cccc3ccccc23)c2ccccc21`, the Ki on Cannabinoid receptor [6] is 928 nM; in [1], 50 nM; at Cannabinoid receptor [7], 1042 nM; at Mu-type opioid receptor, 20 nM; in [4], 92 nM. The molecule further gave an EC50 in [2] of 60 nM. This molecule showed an Emax in the assay listed under Rattus norvegicus [3] of 125%.
For `COc1ccc2c3c1O[C@H]1/C(=N\OCC(=O)NCCCOCCOCCOCCCNC(=O)CCCCCn4cc(C(=O)c5cccc6ccccc56)c5ccccc54)CC[C@@]4(O)[C@@H](C2)N(C)CC[C@]314`, the Ki on Cannabinoid receptor [6] worked out at 183 nM; in assay [1] it was 186 nM; on Cannabinoid receptor [7], 78 nM; on Mu-type opioid receptor it was 20 nM; in assay [4], 386 nM. Also, the Emax in assay [8] came out at 97%; in the assay listed under Rattus norvegicus [9], 101%; in assay [10], 100%; in [11], 110%; in the assay filed under Rattus norvegicus [12], 99%; in the assay filed under Rattus norvegicus [3], 99%.
With `COc1ccc2c3c1O[C@H]1/C(=N\OCC(=O)NCCN)CC[C@@]4(O)[C@@H](C2)N(C)CC[C@]314`, the Ki came out at 471 nM in [1], 17 nM at Mu-type opioid receptor and 533 nM in assay [4]. In addition, the response in [2] was half-maximal at 450 nM (EC50). Moreover, the maximal effect (Emax) in the assay listed under Rattus norvegicus [3] was determined as 113%.
With `COc1ccc2c3c1O[C@H]1/C(=N\OCC(=O)NCCCOCCOCCOCCCN)CC[C@@]4(O)[C@@H](C2)N(C)CC[C@]314`, the values for the inhibitory constant (Ki) (in assay [1]; on Mu-type opioid receptor; in assay [4]) were 503 nM, 74 nM and 757 nM, respectively. In assay [2], the EC50 turned out to be 200 nM. In the assay listed under Rattus norvegicus [3], this molecule came in with an Emax of 112%.
With `COc1ccc2c3c1O[C@H]1/C(=N\OCC(=O)NCCNC(=O)CCCCCn4cc(C(=O)c5cccc6ccccc56)c5ccccc54)CC[C@@]4(O)[C@@H](C2)N(C)CC[C@]314`, the inhibition constant Ki at Cannabinoid receptor [6] was found to be 255 nM; in assay [1] it was 337 nM; at Cannabinoid receptor [7] it was 9.3 nM; on Mu-type opioid receptor it was 33 nM; in [4], 623 nM. The maximal response (Emax) amounted to 102% in assay [8]; 102% in the assay listed under Rattus norvegicus [9]; 101% in assay [10]; 107% in [11]; 103% in the assay filed under Rattus norvegicus [12]; 100% in the assay filed under Rattus norvegicus [3].
For the molecule `CC(=O)NCCCCCn1cc(C(=O)c2cccc3ccccc23)c2ccccc21`, the Ki on Cannabinoid receptor [6] is 145 nM; on Cannabinoid receptor [7], 149 nM. In assay [2], this molecule registered an EC50 of 2150 nM. This molecule also registered a maximal effect (Emax) in the assay filed under Rattus norvegicus [3] of 83%.
As for `C=CCN1CC[C@]23c4c5ccc(O)c4O[C@H]2C(=O)CC[C@@]3(O)[C@H]1C5`, in [5], the outcome was inactive.
As for `Cc1c(C(=O)NN2CCCCC2)nn(-c2ccc(Cl)cc2Cl)c1-c1ccc(Cl)cc1`, the Emax in [11] came out at 100%.
Consider `NC(=O)[C@H](Cc1ccccc1)NC(=O)[C@H](Cc1ccccc1)NC(=O)[C@@H]1CCCN1C(=O)[C@@H](N)Cc1ccc(O)cc1`, for which the result in [5] was inactive.
With `COc1ccc2c3c1O[C@H]1/C(=N\OCC(=O)O)CC[C@@]4(O)[C@@H](C2)N(C)CC[C@]314`, the Ki was over 10000 nM in assay [1], 24 nM on Mu-type opioid receptor and 110 nM in [4]. In assay [2], the response was half-maximal at 225 nM (EC50). In addition, the Emax in the assay listed under Rattus norvegicus [3] is 109%.
For the molecule `C[C@@H](NC(=O)[C@@H](N)Cc1ccc(O)cc1)C(=O)NCC(=O)N[C@@H](Cc1ccccc1)C(=O)NCCC(=O)NCCCCCn1cc(C(=O)c2cccc3ccccc23)c2ccccc21`, the inhibition constant (Ki) on Cannabinoid receptor [6] is 919 nM; in assay [1] it was 151 nM; on Cannabinoid receptor [7] it was 1216 nM; at Mu-type opioid receptor it was 48 nM; in assay [4] it was 190 nM. In assay [2], the EC50 was found to be 18 nM. This molecule returned an Emax in the assay filed under Rattus norvegicus [3] of 114%.
Take `C[C@@H](NC(=O)[C@@H](N)Cc1ccc(O)cc1)C(=O)NCC(=O)N[C@@H](Cc1ccccc1)C(=O)NCCCCCn1cc(C(=O)c2cccc3ccccc23)c2ccccc21`: the inhibition constant (Ki) is 1013 nM on Cannabinoid receptor [6]; 231 nM in assay [1]; 823 nM at Cannabinoid receptor [7]; 50 nM on Mu-type opioid receptor; 214 nM in assay [4]. In addition, the midpoint of the response in assay [2], the EC50, lay at 1800 nM. In addition, the maximal effect (Emax) in the assay listed under Rattus norvegicus [3] came out at 110%.
